Series [1] deals with T1, Renin (Homo sapiens, UniProt P00797).
T1 sequence (P00797 whole entry): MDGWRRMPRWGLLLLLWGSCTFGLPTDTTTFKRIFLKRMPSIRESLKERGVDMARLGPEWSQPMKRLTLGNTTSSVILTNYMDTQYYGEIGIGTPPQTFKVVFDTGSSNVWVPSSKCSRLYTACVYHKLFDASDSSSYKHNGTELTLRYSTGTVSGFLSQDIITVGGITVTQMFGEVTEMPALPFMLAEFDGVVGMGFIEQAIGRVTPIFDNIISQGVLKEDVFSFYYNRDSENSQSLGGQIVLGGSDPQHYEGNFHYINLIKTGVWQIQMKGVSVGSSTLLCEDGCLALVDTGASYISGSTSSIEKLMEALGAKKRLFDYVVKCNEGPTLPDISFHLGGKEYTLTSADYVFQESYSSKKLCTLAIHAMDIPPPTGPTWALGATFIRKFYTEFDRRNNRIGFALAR
Description: Inhibitory activity against purified recombinant human renin.

In series [2] the target is T1, Renin. Put plainly: Inhibitory activity against human plasma renin. The series is classed as cell-free.
A short description of series [3]: Distribution coefficient at pH 7.4. The series is classed as physicochemical. Conditions: RP-HPLC, read-out: Log Kw. The procedure, abridged: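 Log Kw read as log D by HPLC in 20 mM MOPS buffer, pH 7.4, on an LC-ABZ column ([…]) fitted with an LC-ABZ precolumn (20x46 mm).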

The term IC50 denotes the concentration that gives 50% inhibition.

For `c1ccc(COCCCOc2ccc([C@H]3CCNC[C@@H]3OCc3ccc4cccnc4c3)cc2)cc1` (racemic), the IC50 at Renin [1] was 12 nM; against Renin [2], 810 nM.
Regarding `c1ccc(COCCCOc2ncc([C@H]3CCNC[C@@H]3OCc3ccc4ccccc4c3)cn2)cc1` (racemic), the IC50 on Renin [1] is 820 nM; against Renin [2], 8200 nM. In series [3], the chromatographic logD is 4.4.
The matching figures for `O[C@@H]1CNC[C@H](OCc2ccc3ccccc3c2)[C@H]1c1ccc(OCCCOCc2ccccc2)cc1` (racemic): 6.4 nM, 1400 nM and 4.9.
As to `c1ccc(COCCCOc2ccc([C@H]3CCNC[C@@H]3OCc3ccc4c(c3)NCCC4)cc2)cc1` (racemic), the IC50 on Renin [1] is 5.1 nM; against Renin [2] it was 330 nM.
In the case of `c1ccc(COCCCOc2ccc([C@H]3CCNC[C@@H]3OCc3ccc4cc(OCCN5CCOCC5)ccc4c3)cc2)cc1` (racemic), the IC50 was determined as 22 nM at Renin [1] and 1400 nM against Renin [2].
For the molecule `COc1ccccc1COCCCOc1ccc([C@H]2CCNC[C@@H]2OCc2ccc3ccc(=O)[nH]c3c2)cc1` (racemic), the results for the IC50 at Renin [1] and against Renin [2] were 8 nM and 110 nM, respectively. Also, the chromatographic logD in series [3] turned out to be 3.9.
Take `COc1ccccc1COCCCOc1ccc([C@H]2CCNC[C@@H]2OCc2cc(OC)c3ccccc3c2OC)cn1` (racemic): the figures for the IC50 at Renin [1] and against Renin [2] were 0.5 nM and 110 nM, respectively. Besides, the chromatographic logD in series [3] amounted to 4.7.
For `c1ccc(COCCCOc2ccc([C@H]3CCNC[C@@H]3OCc3ccc4ccc(OCCN5CCOCC5)cc4c3)cc2)cc1` (racemic) the same measures were 12 nM, 130 nM and 5.6.
The matching figures for `c1ccc(COCCCOc2ccc([C@H]3[C@H](CSc4ccncc4)CNC[C@@H]3OCc3ccc4ccccc4c3)cc2)cc1` (racemic): 0.4 nM, 490 nM and 5.8.
For the molecule `c1ccc(COCCCOc2ccc([C@@H]3[C@@H](OCc4ccc5ccccc5c4)CNC[C@H]3OCCN3CCOCC3)cc2)cc1` (racemic), the IC50 on Renin [1] worked out at 1.8 nM; against Renin [2], 380 nM.
On to `COc1ccccc1COCCCOc1ccc([C@H]2CCNC[C@@H]2OCc2ccc3cccnc3c2)cc1` (racemic), for which the IC50 at Renin [1] stood at 4 nM; against Renin [2], 160 nM.
Consider `c1ccc(COCCCOc2ccc([C@H]3CCNC[C@@H]3OCc3ccc4ccccc4c3)cn2)cc1` (racemic), for which the IC50 on Renin [1] came out at 590 nM; on Renin [2] it was 7100 nM. Further, the chromatographic logD in series [3] is 5.1.
The matching figures for `COc1ccccc1COCCCOc1ncc([C@H]2CCNC[C@@H]2OCc2cc(OC)c3ccccc3c2OC)cn1` (racemic): 10 nM, 160 nM and 4.1.
`O[C@H]1CNC[C@H](OCc2ccc3ccccc3c2)[C@H]1c1ccc(OCCCOCc2ccccc2)cc1` (racemic): the values for the IC50 at Renin [1] and against Renin [2] were 9 nM and 10000 nM, respectively.
As for `c1ccc(COCCCOc2ccc([C@H]3CCNC[C@@H]3OCc3ccc4ccccc4c3)cc2)cc1` (racemic), the half-maximal inhibitory concentration (IC50) on Renin [1] amounted to 5 nM; on Renin [2], 1300 nM.
The matching figures for `c1ccc(COCCCOc2ccc([C@H]3[C@H](COCCN4CCOCC4)CNC[C@@H]3OCc3ccc4ccccc4c3)cc2)cc1` (racemic): 3.3 nM and 160 nM.
With `O=S(=O)(O)OC[C@@H]1CNC[C@H](OCc2ccc3ccccc3c2)[C@H]1c1ccc(OCCCOCc2ccccc2)cc1` (racemic), the IC50 amounted to 2.3 nM on Renin [1] and 1900 nM at Renin [2].
Take `c1ccc(COCCCOc2ccc([C@H]3[C@H](Cn4cncn4)CNC[C@@H]3OCc3ccc4ccccc4c3)cc2)cc1` (racemic): the IC50 on Renin [1] is 0.92 nM; against Renin [2], 190 nM.
Take `COc1ccccc1COCCCOc1ccc([C@H]2CCNC[C@@H]2OCc2ccc3c(c2)NCCC3)cc1` (racemic): the results for the IC50 at Renin [1] and at Renin [2] were 0.67 nM and 37 nM, respectively. In series [3], the chromatographic logD was found to be 3.8.
On to `COc1ccccc1COCCCOc1ccc([C@H]2CCNC[C@@H]2OCc2cc(OC)c3ccccc3c2OC)cc1` (racemic), for which the IC50 on Renin [1] turned out to be 0.087 nM; against Renin [2], 12 nM. Moreover, the chromatographic logD in series [3] amounted to 5.4.

The values are drawn from ChEMBL document CHEMBL1131714, “Piperidine-renin inhibitors compounds with improved physicochemical properties” (Bioorg Med Chem Lett, 1999).
